Measurements taken from ChEMBL document CHEMBL1144922 (J Med Chem, 2003).

Experiments:
[1] = tested on: Human immunodeficiency virus; experiment: Inhibitory activity against wild type strain,HIV104pre.; assay type: functional, organism-based; details: Human immunodeficiency virus 1
Procedure, shortened: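 Activity against the wild-type strain HIV104pre was read as inhibition of HIV p24 antigen expression in peripheral blood mononuclear cells (PBMC).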

MT2 [2] = experiment: Cytotoxicity based on reduction of the viability of mock-infected MT-2 cells.; assay type: functional; details: Homo sapiens
Procedure, shortened: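 CC50 taken as the concentration reducing the viability of mock-infected (uninfected) MT-2 cells. Values with SD are means of at least three independent experiments; values without SD come from a single experiment.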

MT2 [3] = experiment: Anti-HIV activity based on inhibition of HIV-1 induced cytopathogenicity in MT-2 cells.; assay type: functional, cell-based; details: Homo sapiens
Procedure, shortened: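 IC50 from inhibition of HIV-induced cytopathic effect in MT-2 cells. Values with SD are means of at least three independent experiments; values without SD come from a single experiment.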

[4] = tested on: Human immunodeficiency virus 1; experiment: Anti-HIV activity against multidrug resistant HIV TM strain by inhibition of HIV p24 antigen expression in peripheral blood mononuclear cells(PBMC); assay type: functional, organism-based
Procedure, shortened: (§1)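 Read-out was HIV p24 antigen expression in peripheral blood mononuclear cells infected with multidrug-resistant HIV-1. Values with standard deviation are means of at least three experiments, and values without one come from a single experiment. Wild-type strain HIV104pre was the reference. Protease amino acid substitutions of each strain were characterised.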

[5] = tested on: Human immunodeficiency virus 1; experiment: Anti-HIV activity against multidrug resistant HIV JSL strain by inhibition of HIV p24 antigen expression in peripheral blood mononuclear cells(PBMC); assay type: functional, organism-based; procedure, shortened: as §1
[6] = tested on: Human immunodeficiency virus 1; experiment: Anti-HIV activity against multidrug resistant HIV MM strain by inhibition of HIV p24 antigen expression in peripheral blood mononuclear cells(PBMC); assay type: functional, organism-based; procedure, shortened: as §1
[7] = molecular target: Human immunodeficiency virus type 1 protease (Human immunodeficiency virus 1, UniProt Q72874); experiment: Inhibitory activity against HIV-1 protease
Procedure, shortened: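 Ki against HIV-1 protease. Enzyme reaction rate was obtained by SELDI-MS quantitation of the remaining parent peptide substrate.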

[8] = Selectivity index was determined as ratio of reduction of the viability of mock-infected MT-2 cells/inhibition of HIV-1 induced cytopathogenicity in MT-2 cells.; assay type: functional, MT2

Compound | IC50 [1] | CC50 (MT2 [2]) | IC50 (MT2 [3]) | IC50 [4] | IC50 [5] | IC50 [6] | Ki [7] | SI [8]
CC(C)(C)NC(=O)[C@@H]1C[C@@H]2CCCC[C@@H]2CN1C[C@@H](O)[C@H](Cc1ccccc1)NC(=O)[C@H](CC(N)=O)NC(=O)c1ccc2ccccc2n1 | 0.019 µM | 11 µM | 0.017 µM | – | – | – | – | –
CC(C)CN(C[C@H](O)[C@@H](/C=C/[C@@H](C[S+]([O-])c1ccc2ccccc2c1)NS(C)(=O)=O)Cc1ccccc1)S(=O)(=O)c1ccc(N)cc1 (some centres not stated) | – | – | > 1 µM | – | – | – | – | –
CC(C)CN(C[C@@H](O)[C@@H](/C=C/[C@@H](C[S+]([O-])c1ccc2ccccc2c1)NS(C)(=O)=O)Cc1ccccc1)S(=O)(=O)c1ccc(N)cc1 (some centres not stated) | 0.18 µM | 8 µM | 0.16 µM | > 1 µM | 0.34 µM | 0.52 µM | 0.00038 µM | 58
CC(C)(C)NC(=O)[C@@H]1C[C@@H]2CCCC[C@@H]2CN1CC(O)[C@@H](/C=C/[C@@H](CS(=O)(=O)c1ccc2ccccc2c1)NS(C)(=O)=O)Cc1ccccc1 (some centres not stated) | – | – | > 1 µM | – | – | – | – | –
CC(C)(C)NC(=O)[C@@H]1C[C@@H]2CCCC[C@@H]2CN1CC(O)[C@@H](/C=C/[C@@H](C[S+]([O-])c1ccc2ccccc2c1)NS(C)(=O)=O)Cc1ccccc1 (some centres not stated) | – | – | > 1 µM | – | – | – | – | –
Cc1cn([C@H]2C[C@H](N=[N+]=[N-])[C@@H](CO)O2)c(=O)[nH]c1=O [ZIDOVUDINE] | 0.0025 µM | > 100 µM | 0.027 µM | 0.043 µM | 0.064 µM | 0.037 µM | – | –
CC(C)(C)NC(=O)[C@@H]1C[C@@H]2CCCC[C@@H]2CN1C[C@@H](O)[C@H](Cc1ccccc1)NC(=O)[C@@H](C[S+]([O-])c1ccc2ccccc2c1)NS(C)(=O)=O (some centres not stated) | 0.015 µM | 3.9 µM | 0.0095 µM | 0.034 µM | 0.22 µM | 0.032 µM | 0.00012 µM | 410
CC(C)CN(C[C@@H](O)[C@H](Cc1ccccc1)NC(=O)[C@@H](C[S+]([O-])c1ccc2ccccc2c1)NS(C)(=O)=O)S(=O)(=O)c1ccc(N)cc1 (some centres not stated) | 0.031 µM | 33 µM | 0.066 µM | 0.043 µM | 0.025 µM | 0.036 µM | 0.0001 µM | 500
CC(C)CN(C[C@@H](O)[C@H](Cc1ccccc1)NC(=O)O[C@H]1CCOC1)S(=O)(=O)c1ccc(N)cc1 | 0.02 µM | > 100 µM | 0.036 µM | 0.48 µM | 0.8 µM | 0.53 µM | – | –
